Measured values from ChEMBL document CHEMBL1156597, “Structure-activity relationship of kahalalide F synthetic analogues” (J Med Chem, 2008).

What was measured:
LoVo [1] = assay: Cytotoxicity against human doxorubicin resistant LoVo cells after 48 hrs by SRB assay; type: functional; conditions: for CC50: read-out: LC50 (the source's name)
In short: (§1)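 Cells grown in RPMI 1640 with 10% FBS and penicillin/streptomycin at 37 °C and 5% CO₂, trypsinized, then seeded at 5 × 10³/well. After 18 h drug-free attachment, samples in DMSO/EtOH/PBS (0.5:0.5:99) were added for 48 h continuous exposure. Cells were fixed with cold TCA (1 h, 4 °C) and stained with SRB (10 min). Tris-solubilized stain read at 490 nm. Triplicate wells, mean ± SD; GI₅₀ derived.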

SK-BR-3 = assay: Cytotoxicity against human SKBR3 cells after 48 hrs by SRB assay; type: functional; conditions: SK-BR-3, 48 h; for GI50: read-out: GI50; for CC50: read-out: LC50 (the source's name); in short: as §1
LNCaP = assay: Cytotoxicity against human LNcaP cells after 48 hrs by SRB assay; type: functional; conditions: for CC50: read-out: LC50 (the source's name); in short: as §1
[2] = Cytotoxicity against human IGROV cells after 48 hrs by SRB assay; type: functional; conditions: for CC50: read-out: LC50 (the source's name); in short: as §1
SK-MEL-28 = assay: Cytotoxicity against human SK-MEL-28 cells after 48 hrs by SRB assay; type: functional, cell-based; conditions: Homo sapiens, SK-MEL-28, 48 h; for GI50: read-out: GI50; for CC50: read-out: LC50 (the source's name); in short: as §1
HeLa = assay: Cytotoxicity against human HeLa cells after 48 hrs by SRB assay; type: functional; conditions: for CC50: read-out: LC50 (the source's name); in short: as §1
K562 = assay: Cytotoxicity against human K562 cells after 48 hrs by SRB assay; type: functional; conditions: K562, 48 h; for CC50: read-out: LC50 (the source's name); in short: as §1
[3] = Cytotoxicity against human IGROV-ET cells after 48 hrs by SRB assay; type: functional; conditions: for CC50: read-out: LC50 (the source's name); in short: as §1
A549 = assay: Cytotoxicity against human A549 cells after 48 hrs by SRB assay; type: functional, cell-based; conditions: Homo sapiens, A549, 48 h; in short: as §1
DU-145 = assay: Cytotoxicity against human DU145 cells after 48 hrs by SRB assay; type: functional, cell-based; conditions: Homo sapiens, DU-145, 48 h; for CC50: read-out: LC50 (the source's name); in short: as §1
[4] = Cytotoxicity against human HeLa-APL cells after 48 hrs by SRB assay; type: functional; in short: as §1
LoVo [5] = assay: Cytotoxicity against human LoVo cells after 48 hrs by SRB assay; type: functional; conditions: for CC50: read-out: LC50 (the source's name)
HT-29 = assay: Cytotoxicity against human HT29 cells after 48 hrs by SRB assay; type: functional, cell-based; conditions: Homo sapiens, HT-29, 48 h; for CC50: read-out: LC50 (the source's name); in short: as §1
PANC-1 = assay: Cytotoxicity against human PANC1 cells after 48 hrs by SRB assay; type: functional; conditions: PANC-1, 48 h; for CC50: read-out: LC50 (the source's name); in short: as §1

SMILES	GI50 (LoVo [1]) [nM]	TGI (LoVo [1]) [nM]	CC50 (LoVo [1]) [nM]	TGI (SK-BR-3) [nM]	GI50 (SK-BR-3) [nM]	CC50 (SK-BR-3) [nM]	GI50 (LNCaP) [nM]	TGI (LNCaP) [nM]	CC50 (LNCaP) [nM]	GI50 [2] [nM]	GI50 ([2]; read-out: GI50) [nM]	CC50 [2] [nM]	TGI (SK-MEL-28) [nM]	GI50 (SK-MEL-28) [nM]	CC50 (SK-MEL-28) [nM]	GI50 (HeLa) [nM]	TGI (HeLa) [nM]	CC50 (HeLa) [nM]	CC50 (K562) [nM]	GI50 [3] [nM]	also measured
C/C=C1\NC(=O)[C@H](Cc2ccccc2)NC(=O)[C@@H](C(C)C)NC(=O)[C@@H]([C@H](C)CC)NC(=O)[C@H](NC(=O)[C@H](NC(=O)[C@H](CCCN)NC(=O)[C@H]2CCCN2C(=O)[C@H](NC(=O)[C@@H](NC(=O)[C@H](CC(C)C)NC(=O)[C@H](NC(=O)CCCC(C)C)C(C)C)C(C)C)C(C)C)[C@H](C)CC)[C@H](C)OC(=O)[C@H](C(C)C)NC1=O	280	244	256	466	428	360	1050	964	879	566	637	489	1210	1270	1140	1060	1020	983	1630	583	GI50 (K562): 542 nM; TGI (K562): 926 nM; GI50 ([3]; read-out: GI50): 754 nM; CC50 [3]: 538 nM; GI50 (A549): 602 nM; LC50 (A549): 5280 nM; GI50 (A549; read-out: GI50): 637 nM; GI50 (DU-145): 949 nM; GI50 (DU-145; read-out: GI50): 959 nM; CC50 (DU-145): 944 nM; GI50 [4]: 1170 nM; LC50 (concentration giving 50% net cell kill) [4]: 890 nM; TGI [4]: 1020 nM; GI50 (LoVo [5]): 417 nM; TGI (LoVo [5]): 459 nM; CC50 (LoVo [5]): 331 nM; CC50 (HT-29): 442 nM; GI50 (PANC-1): 1110 nM; TGI (PANC-1): 1280 nM; CC50 (PANC-1): 1760 nM
C/C=C1\NC(=O)[C@H](Cc2ccccc2)NC(=O)[C@@H](C(C)C)NC(=O)[C@@H]([C@H](C)CC)NC(=O)[C@H](NC(=O)[C@H](NC(=O)[C@H](CCCN)NC(=O)[C@H]2CCCN2C(=O)[C@H](NC(=O)[C@@H](NC(=O)[C@@H](NC(=O)[C@H](NC(=O)C2CCC(C)CC2)C(C)C)[C@@H](C)O)C(C)C)C(C)C)[C@H](C)CC)[C@H](C)OC(=O)[C@H](C(C)C)NC1=O (stereo not given in full)	340	329	319	298	350	1030	1070	1170	1260	477	526	441	1060	1010	1100	904	897	892	1810	503	GI50 ([3]; read-out: GI50): 598 nM; CC50 [3]: 426 nM; LC50 (A549): 1340 nM; TGI (A549): 1180 nM; GI50 (A549; read-out: GI50): 1040 nM; GI50 (DU-145): 788 nM; GI50 (DU-145; read-out: GI50): 690 nM; CC50 (DU-145): 839 nM; GI50 [4]: 633 nM; LC50 (concentration giving 50% net cell kill) [4]: 977 nM; TGI [4]: 810 nM; GI50 (LoVo [5]): 244 nM; TGI (LoVo [5]): 280 nM; CC50 (LoVo [5]): 3200 nM; GI50 (HT-29): 551 nM; TGI (HT-29): 554 nM; CC50 (HT-29): 642 nM; GI50 (PANC-1): 2660 nM; TGI (PANC-1): 4530 nM; CC50 (PANC-1): 2300 nM
